Experimental data reported in ChEMBL document CHEMBL1142768, “2-(2-Furanyl)-7-phenyl[1,2,4]triazolo[1,5-c]pyrimidin-5-amine analogs as adenosine A2A antagonists: the successful reduction of hERG activity. Part 2” (Bioorg Med Chem Lett, 2005).

What was measured:
[1] = Inhibitory constant against Adenosine A2A receptor using [3H]SCH-58261 as radio ligand; set-up: species or system Homo sapiens
Outline: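 Radioligand binding at the adenosine A2A receptor, run in duplicate; Ki reported as the mean of the duplicates.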

hERG (KCNH2) = hERG (KCNH2) (Homo sapiens, UniProt Q12809); assay: Percent inhibition of hERG by rubidium efflux FLIPR assay at concentration of 5 ug/mL; format: toxicity
Rattus norvegicus [2] = assay: Percent reduction of cataleptic effect in rat upon dosing at 3 mg/kg; 13/13; format: functional; set-up: scale not given: the % may be the effect or the level left
Rattus norvegicus [3] = assay: Percent reduction of cataleptic effect in rat upon dosing at 3 mg/kg; 23/32; format: functional; set-up: scale not given: the % may be the effect or the level left
Rattus norvegicus [4] = assay: Percent reduction of cataleptic effect in rat upon dosing at 3 mg/kg; 19/46; format: functional; set-up: scale not given: the % may be the effect or the level left
Rattus norvegicus [5] = assay: Percent reduction of cataleptic effect in rat upon dosing at 3 mg/kg; 55/40; format: functional; set-up: scale not given: the % may be the effect or the level left
Rattus norvegicus [6] = assay: Percent reduction of cataleptic effect in rat upon dosing at 3 mg/kg; 28/0; format: functional; set-up: scale not given: the % may be the effect or the level left
Rattus norvegicus [7] = assay: Percent reduction of cataleptic effect in rat upon dosing at 3 mg/kg; 23/47; format: functional; set-up: scale not given: the % may be the effect or the level left
Rattus norvegicus [8] = assay: Percent reduction of cataleptic effect in rat upon dosing at 3 mg/kg; 45/20; format: functional; set-up: scale not given: the % may be the effect or the level left
Rattus norvegicus [9] = assay: Percent reduction of cataleptic effect in rat upon dosing at 3 mg/kg; 10/12; format: functional; set-up: scale not given: the % may be the effect or the level left
Rattus norvegicus [10] = assay: Percent reduction of cataleptic effect in rat upon dosing at 3 mg/kg; 34/43; format: functional; set-up: scale not given: the % may be the effect or the level left
Rattus norvegicus [11] = assay: Percent reduction of cataleptic effect in rat upon dosing at 3 mg/kg; 36/59; format: functional; set-up: scale not given: the % may be the effect or the level left
Rattus norvegicus [12] = assay: Percent reduction of cataleptic effect in rat upon dosing at 3 mg/kg; 0/23; format: functional; set-up: scale not given: the % may be the effect or the level left

Sequence of hERG (KCNH2) (Q12809 whole entry): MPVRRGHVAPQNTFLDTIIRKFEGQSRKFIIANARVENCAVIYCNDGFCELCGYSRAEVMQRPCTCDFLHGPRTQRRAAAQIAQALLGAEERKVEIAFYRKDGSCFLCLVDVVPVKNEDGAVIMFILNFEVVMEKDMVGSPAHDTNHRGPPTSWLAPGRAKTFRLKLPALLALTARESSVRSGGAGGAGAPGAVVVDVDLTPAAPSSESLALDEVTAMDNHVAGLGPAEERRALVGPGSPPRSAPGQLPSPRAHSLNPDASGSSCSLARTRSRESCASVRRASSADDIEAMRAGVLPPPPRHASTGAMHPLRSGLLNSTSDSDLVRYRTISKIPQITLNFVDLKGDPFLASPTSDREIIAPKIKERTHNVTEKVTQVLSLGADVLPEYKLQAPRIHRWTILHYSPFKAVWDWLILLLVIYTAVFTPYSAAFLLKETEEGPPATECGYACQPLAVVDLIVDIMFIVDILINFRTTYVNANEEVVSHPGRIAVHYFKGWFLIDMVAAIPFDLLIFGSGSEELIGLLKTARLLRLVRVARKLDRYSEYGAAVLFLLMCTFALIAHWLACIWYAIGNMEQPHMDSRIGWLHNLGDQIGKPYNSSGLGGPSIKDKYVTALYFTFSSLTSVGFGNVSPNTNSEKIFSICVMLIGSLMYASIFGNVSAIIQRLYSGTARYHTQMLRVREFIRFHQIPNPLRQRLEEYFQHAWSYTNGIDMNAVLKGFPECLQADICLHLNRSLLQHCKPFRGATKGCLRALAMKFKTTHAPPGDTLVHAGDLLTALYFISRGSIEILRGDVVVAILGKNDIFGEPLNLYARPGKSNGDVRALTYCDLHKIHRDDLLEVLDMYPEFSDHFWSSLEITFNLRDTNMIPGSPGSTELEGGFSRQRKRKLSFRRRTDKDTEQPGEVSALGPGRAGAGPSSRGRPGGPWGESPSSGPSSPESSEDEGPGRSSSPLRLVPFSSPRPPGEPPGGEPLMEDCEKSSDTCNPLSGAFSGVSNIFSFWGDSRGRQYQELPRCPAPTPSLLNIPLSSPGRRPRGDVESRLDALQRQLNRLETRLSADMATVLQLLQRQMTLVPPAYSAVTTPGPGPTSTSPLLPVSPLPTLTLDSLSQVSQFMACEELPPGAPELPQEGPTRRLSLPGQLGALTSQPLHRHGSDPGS

SMILES | Ki [1] [nM] | inhibition at 5 ug/mL (hERG (KCNH2)) | other results
Nc1nc(-c2cccc(N3CCNCC3)c2)cc2nc(-c3ccco3)nn12 | 5.7 |  | 
CC(C)S(=O)(=O)N1CCN(c2cccc(-c3cc4nc(-c5ccco5)nn4c(N)n3)c2)CC1 | 0.5 | 10% | Activity (Rattus norvegicus [2]): 13%
Nc1nc(-c2cccc(N3CCN(CCN4CCOCC4)CC3)c2)cc2nc(-c3ccco3)nn12 | 1.3 | 13% | Activity (Rattus norvegicus [3]): 32%
Nc1nc(-c2cccc(N3CCC(=O)CC3)c2)cc2nc(-c3ccco3)nn12 | 1.3 |  | 
COCCOc1cccc(N2CCN(Cc3cccc(-c4cc5nc(-c6ccco6)nn5c(N)n4)c3)CC2)c1 |  | 68% | 
COCCOc1cccc(N2CCN(c3cccc(-c4cc5nc(-c6ccco6)nn5c(N)n4)c3)CC2)c1 | 2.3 | 3% | Activity (Rattus norvegicus [4]): 46%
COCCOc1ccc(N2CCN(Cc3cccc(-c4cc5nc(-c6ccco6)nn5c(N)n4)c3)CC2)cc1 |  | 81% | 
COCCOc1ccc(N2CCN(c3cccc(-c4cc5nc(-c6ccco6)nn5c(N)n4)c3)CC2)cc1 | 1 | -4% (not active) | Activity (Rattus norvegicus [5]): 55%
Nc1nc(-c2cccc(CO)c2)cc2nc(-c3ccco3)nn12 |  | 15% | 
CC1CN(CC(=O)N2CCN(c3cccc(-c4cc5nc(-c6ccco6)nn5c(N)n4)c3)CC2)CCO1 (stereo not drawn) | 0.8 | -3% (not active) | Activity (Rattus norvegicus [6]): 28%
Nc1nc(-c2cccc(N3CCN(C(=O)CN4CCOCC4)CC3)c2)cc2nc(-c3ccco3)nn12 | 0.5 | 5% | Activity (Rattus norvegicus [7]): 47%
Nc1nc(-c2cccc(N3CCC4(CC3)OCCO4)c2)cc2nc(-c3ccco3)nn12 | 0.4 | 8% | Activity (Rattus norvegicus [8]): 45%
CC(C)(C)CNC1CCN(c2cccc(-c3cc4nc(-c5ccco5)nn4c(N)n3)c2)CC1 | 18 | 9% | Activity (Rattus norvegicus [9]): 12%
CCCCOC(=O)N1CCN(c2cccc(-c3cc4nc(-c5ccco5)nn4c(N)n3)c2)CC1 | 0.5 | -3% (not active) | Activity (Rattus norvegicus [10]): 43%
Nc1nc(-c2cccc(N3CCC(N4CCOCC4)CC3)c2)cc2nc(-c3ccco3)nn12 | 0.8 | 1% | Activity (Rattus norvegicus [11]): 59%
CC(C)OC(=O)N1CCN(c2cccc(-c3cc4nc(-c5ccco5)nn4c(N)n3)c2)CC1 | 1 | 8% | Activity (Rattus norvegicus [12]): 23%
